AP ELISA ortho = orthogonal test for alternative complement pathway inhibitors; Human serum alternative complement pathway, LPS-coated ELISA, C3 deposition; tested in compound mixtures; inhibition, % at 5 µM; 62,000 tested, 0.08% active; AID 1235;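 active = inhibition above 30% in each of the two pooled mixtures holding the compound, so the lower value exceeds 30%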;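 note: 0% = serum in Mg-EGTA without compound and 100% = EDTA serum blank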
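Assay system: Human serum alternative complement pathway, C3 deposition on LPS-coated wells | Incubation: 1 h serum-compound exposure at 37 °C | Doses: 5 µM per compound in ten-compound mixtures | Read-out: Percent inhibition | Technique: ELISA with HRP anti-human C3 antibody, TMB substrate, absorbance 450 nm | Replication: Two pool placements per compound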
Ecoli tolC = E. coli tolC mutant growth inhibition; E. coli BW25113 tolC mutant growth, OD615; growth inhibition, % at 10 µM (by protocol); 65,000 tested, 2.2% active;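 active = growth inhibition at or above a cutoff equal to the mean over every tested compound plus 3 SD, cut at about 60% in these data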;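 note: growth measured after 20 h incubation at 37 °C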
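Test system: tolC-deleted E. coli BW25113; medium: LB with kanamycin 50 µg/mL; compound: single-point testing at 10 µM; incubation: 20 h compound exposure of bacteria at 37 °C; signal: OD at 615 nm; evaluation: growth inhibition in percent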
PLAP activator = activates human placental alkaline phosphatase; purified PLAP enzyme, luminescent substrate read-out; hits give high values; activation fold at 20 µM; 96,000 tested, 1.2% active; in the data active = activation fold above about 2
E coli WT exp = growth inhibitors of E. coli BW25113 wild type; growth inhibition, % at 100 µM; 98,000 tested, 0.15% active; OD600 absorbance;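 active = growth inhibition above about 50% at one test dose, limit read from the data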;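 note: growth measured after 20 h incubation at 37 °C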
HePTP inh = human HePTP phosphatase inhibition. 110,000 tested, 0.64% active. recombinant HePTP phosphatase activity, OD absorbance. AID 521. inhibition, % at 20 µM; in the data active = inhibition above about 50%;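 note: plate controls were vehicle for no effect and reference inhibitor for full effect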
Target sequence (P35236 whole entry, looked up): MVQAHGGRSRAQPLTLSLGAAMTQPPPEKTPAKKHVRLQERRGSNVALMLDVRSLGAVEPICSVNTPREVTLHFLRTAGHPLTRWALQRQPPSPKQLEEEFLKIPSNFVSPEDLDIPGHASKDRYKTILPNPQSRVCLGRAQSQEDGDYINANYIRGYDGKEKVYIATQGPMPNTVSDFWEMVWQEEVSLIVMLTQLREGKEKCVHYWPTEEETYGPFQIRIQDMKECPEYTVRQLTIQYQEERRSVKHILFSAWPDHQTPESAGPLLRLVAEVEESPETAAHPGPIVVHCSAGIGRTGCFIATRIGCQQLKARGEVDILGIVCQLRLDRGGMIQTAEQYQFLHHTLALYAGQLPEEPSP
Active calls of the source: *; x = no result given; ! = not active in a repeat. Most compounds without a hit are left out; they make up all but 2.3% or so of the library.

SMILES	AP ELISA ortho	Ecoli tolC	PLAP activator	E coli WT exp	HePTP inh
CCCN(CCC)CC(O)COC1CCC(C(C)(C)C)CC1 (centres undefined)	x	x	x	x	-12
O=C(CCCOc1ccccc1)Nc1ccccc1[N+](=O)[O-]	x	x	x	x	0
COc1ccc(S(=O)(=O)n2cnc3cc(C)c(C)cc32)cc1C	x	77*	1.3	-1	11
COc1ccc(NC(=O)NCCCN2CCN(c3cc(C)ccc3C)CC2)cc1	4	21	2*	17	8
Nc1c(C(=O)c2ccc(Br)cc2)sc2nc(C(F)(F)F)c(C(=O)c3cccs3)cc12	x	x	x	x	1
COC(=O)c1c(C)oc2ccc(OC/C=C/c3ccccc3)cc12	x	x	x	x	-4
O=C(O)C1Nc2ccc3ccccc3c2C2C=CCC12 (centres undefined)	x	x	x	x	102*
Cc1cc(C(=O)O)ccc1-n1c(C)ccc1C	-1	7	x	-2	104*
CCOc1ccc(C(=O)Nc2ccc3oc(-c4ccncc4)nc3c2)cc1Cl	x	x	x	x	98*
O=C1NC(=O)/C(=C\c2cc3c(cc2[N+](=O)[O-])OCO3)S1	x	x	x	x	14
COc1ccc(OCC(=O)N/N=C/c2ccc(OC)c(Br)c2)cc1	x	x	x	x	2
Cc1ccc(NCc2nnc(SCc3ccc(C#N)cc3)n2Cc2ccco2)c(C)c1	12	61*	1.6	-18	5
COc1ccc(C(=O)Nc2nc(-c3cccs3)cs2)cc1	-4	98*	0.8	-3	-10
Cc1nn(-c2ccccc2)c2sc(-c3n[nH]c(=S)o3)cc12	-2	78*	1.2	-9	10
CC1CCN(c2nc3ccccc3nc2C(C#N)S(=O)(=O)c2ccccc2)CC1 (centres undefined)	0	76*	x	x	-2
COc1cc(C(O)c2nccn2C)cc(OC)c1OC (centres undefined)	x	x	x	x	10
Cc1oc(-c2ccccc2F)nc1CN1CCC(C(=O)NC2CCCCCCC2)CC1	20	16	2*	2	4
c1ccc(-c2n[nH]c(-c3ccccn3)n2)nc1	4	-3	2.8*	12	4
Cc1c(O)ccc(-c2[nH]ncc2-c2nc3ccccc3s2)c1O	x	x	2.2*	0	x
O=C(COc1cccc(Cl)c1)N/N=C/c1c(Br)cc(Br)c(O)c1Br	x	x	x	x	2
Nc1ncnc2nc(Sc3ccc(Cl)cc3)[nH]c12	11	4	1	8	12
CCOc1ccc(N(CC(=O)Nc2cccc(Cl)c2)S(=O)(=O)c2c(C)noc2C)cc1	7	73*	1.3	3	-8
COc1ccc(C(=O)CN2CCN(C(=O)C3CC3)CC2)cc1	x	x	x	x	-14
CCOc1ccccc1C(=O)Nc1cc(Cl)ccc1O	6	100*	1.2	-16	0
O=C1NC(=S)N/C1=C/c1ccc(-c2cc(C(=O)O)ccc2Cl)o1	x	x	x	x	104*
SMILES	AP ELISA ortho	Ecoli tolC	PLAP activator	E coli WT exp	HePTP inh
Cc1cc(NC(=O)c2ccccc2F)n(-c2nc3ccccc3[nH]2)n1	x	16	1.1	-8	1
Cc1ccc(-c2csc(NC(=O)CCCC(=O)O)n2)cc1	x	x	x	x	11
COc1ccc(Oc2c(-c3ccc(O)cc3O)n[nH]c2C)cc1	6	54	1.8	17	10
N#CC1=C(SCC(=O)NC2CC2)NC(=O)C(C#N)C12CCCCC2 (centres undefined)	-16	7	1.2	1	-4
O=C(CN1CCC(n2nnc3cc(F)ccc32)CC1)NC1CC1	20	-12	1	11	2
CCc1ccc(O)c(N=Cc2cc(Br)cc(Br)c2O)c1	x	x	x	x	4
CCOc1ccc2nc(NC(=O)CN3CCC(n4nnc5cc(F)ccc54)CC3)sc2c1	-7	79*	1.8	-13	-4
COc1ccccc1C(=O)Nc1cc(Cl)ccc1O	x	9	1	-11	6
O=C1C2=C(Nc3ccccc3SC2c2ccco2)c2ccccc21 (centres undefined)	13	100*	0.9	20	-14
COc1ccccc1-n1c(C)ccc1-c1ccccc1	x	x	x	x	-8
COc1ccccc1NC(=O)Cc1ccc(F)cc1F	x	x	x	x	12
Cc1sc(NC(=O)c2cc(Cl)ccc2Cl)c(C#N)c1C	x	x	x	x	103*
CS(=O)(=O)N1CCN(Cc2cccnc2)CC1	x	x	x	x	5
Cc1cccc(-c2nc(CS(=O)CC(=O)NCCCSC3CCCCC3)c(C)o2)c1 (centres undefined)	13	73*	1.5	-16	3
COc1ccc(OC)c(/C=C2\SC(N3CCCC3)=NC2=O)c1	x	x	x	x	-7
O=C(NCc1ccc2c(c1)OCO2)C(=O)Nc1cccc(Cl)c1Cl	x	x	x	x	0
O=C1/C(=C\c2cc3c(cc2[N+](=O)[O-])OCO3)SC(=S)N1c1ccccc1	x	x	x	x	-3
CCn1cc(C(=O)O)c(=O)c2cc3c(cc21)OCO3	x	100*	x	x	x
COc1ccc(C)cc1NC(=O)CN1CCN(C/C=C/c2ccccc2)CC1	x	x	2.3*	6	x
c1ccc(-c2n[nH]c(-c3ccccn3)n2)cc1	x	x	2.2*	8	x
COc1ccc(C(=O)N/N=C/c2cc(OC)c(O)c([N+](=O)[O-])c2)cc1OC	x	x	x	x	-7
C/C(=N\NC(=O)c1cc(C2CC2)[nH]n1)c1ccc(Br)cc1	x	x	x	x	-6
Cc1ccc(S(=O)(=O)C(C#N)c2nc3ccccc3nc2N2CC(C)OC(C)C2)cc1C (centres undefined)	1	48	1.4	6	6
COc1ccc(CN(C(=O)c2ccco2)C2CC(C)N(C)CC2C)cc1 (centres undefined)	8	-6	0.9	7	102*!
OC(CNCC1CCCO1)Cn1c2ccccc2c2ccccc21 (centres undefined)	9	12	1.2	-7	2
SMILES	AP ELISA ortho	Ecoli tolC	PLAP activator	E coli WT exp	HePTP inh
O=C(CN(CCc1ccccc1)S(=O)(=O)c1ccc(Cl)cc1)NC1CCCC1	x	x	x	x	4
O=C(Nc1cccnc1)c1ccc(CN(c2ccccc2)S(=O)(=O)c2ccccc2)cc1	x	x	x	x	104*
CC1CCN(S(=O)(=O)c2ccc(Cl)cc2Br)CC1	21	98*	0.7	8	3
CN(C)CCNc1oc(COc2ccc(Cl)cc2Cl)nc1C#N	x	x	2*	7	x
O=C(O)c1cccc(-c2ccc(/C=N/Nc3ccc([N+](=O)[O-])cn3)o2)c1	x	x	x	x	102*
O=C(N/N=C/c1cc(Cl)cc([N+](=O)[O-])c1O)c1ccc2c(c1)OCO2	x	x	x	x	103*
CC1CCCCN1S(=O)(=O)c1ccc(C(=O)Nc2nnc(-c3ccccc3Cl)o2)cc1 (centres undefined)	2	100*	1.6	4	-4
Cc1ccnc(NC(=O)/C=C/c2ccc3c(c2)OCO3)c1	x	x	x	x	7

High-throughput results (PubChem)
